# Source: PubChem (SRMLSC)
# bCat KO growth: beta-catenin-lacking colon tumor cell growth suppression; HCT116 beta-catenin knockout viability, CellTiter-Glo, 60 h; hits give low values; viability, % at 10 µM; hit rate 1.5% among 140,000; AID 818;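 active = viability at or under a set limit, the compound median less 4 SD, cut at about 6% in these data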;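 also: 0% = Hyamine 1622 control at 20 µM and 100% = untreated cell control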
# HCT116 PTEN-null: suppresses growth of cells with PTEN deletion; HCT116 PTEN-null viability, CellTiter-Glo, 60 h; hits give low values; viability, % at 10 µM; hit rate 1.2% among 140,000; AID 827;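 active = viability at or below a set limit, 4 SD under the median of all tested compounds, cut at about 3.7% in these data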;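 also: PTEN knockout HCT116 line with beta catenin targeted HCT116 as companion control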
# HUVEC prolif 384: inhibitors of human endothelial cell proliferation | viability, % at 10 µM (by protocol) | HUVEC proliferation, CellTiter-Glo luminescence, 72 h; hits give low values | hit rate 1.1% among 86,000;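 active = viability at or below 30%; inactive = viability above 30%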;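 also: 100% = median luminescence of DMSO-only cell control wells on each plate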
# H69AR inhibit: blocks growth of human H69AR lung tumor cells. H69AR lung tumor viability, ATP luminescence, 72 h; hits give low values. viability, % at 10 µM. hit rate 6% among 85,000;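 active = viability at or below 40%; inactive = viability above 40%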;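 also: multidrug resistant small cell line overexpressing MRP-1 efflux transporter; 100% = mean luminescence of untreated control wells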
# Fibroblast inh: blocks proliferation of human lung fibroblasts | LL 47 human lung fibroblast viability, ATP luminescence; hits give low values | viability, % at 10 µM | hit rate 1.1% among 85,000 | AID 719;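 active = viability at or below 50% in the single dose screen; inactive = viability above 50%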;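 also: compound exposure lasted 72 h before the ATP readout; 100% = median luminescence of untreated cell-only wells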
#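 Material: human LL 47 lung fibroblast cells; quantity: 1,150 cells/well; medium: IMEM plus 15% FBS; doses: 0.1% DMSO in all compound wells; timing: overnight attachment after seeding, then 72 h compound exposure at 37 °C; detection: CellTiter-Glo luminescence; measure: % viability of median cell-only signal; controls: cell-only wells, no compound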
# Starred values were filed as active, the others as inactive; nt = not tested or not shown. Shown is part of a subset that was picked to be rich in hits.
SMILES,bCat KO growth,HCT116 PTEN-null,HUVEC prolif 384,H69AR inhibit,Fibroblast inh
CC1CCC(C(=O)NC(C(=O)N2CCC3(CC2)OCCO3)C(C)C)CC1 (stereo not given),84.8,90.2,101.7,91.5,95.1
Nc1c(C(=O)NCc2ccco2)c2nc3ccccc3nc2n1Cc1ccc(F)cc1,55.3,6.2,70.2,22.0*,84.8
COc1ccccc1-n1c(-c2ccoc2)nc2ccccc2c1=O,89.6,81.9,nt,nt,nt
Fc1ccc2c(c1)nnn2C1CCN(Cc2nnnn2C2CCCCC2)CC1,92.2,91.9,96.8,27.5*,91.8
CC(=Nc1ccc2c(c1)CCC2)c1c(O)n(C2CCCCC2)c(=O)[nH]c1=O,54.1,95.4,42.1,40.4,37.2*
Cc1nc2c(c(C)nn2-c2ccccc2)c(C)c1CCC(=O)N1CCC2(CC1)OCCO2,77.1,77.1,89.6,82.6,95.1
O=C(CNS(=O)(=O)c1ccc(Br)s1)N1CCC2(CC1)OCCO2,93.8,106.7,102.1,91.5,101.4
CCCCc1nc(N2CCNCC2)c(C#N)c2c1CSC(C)(C)C2,1.7*,1.9*,nt,nt,nt
O=C(c1ccc2c(c1)ncn2C1CCCCCC1)N1CCC2(CC1)OCCO2,41.6,42.3,96.9,28.5*,95.0
CN(C)C=C1C(=O)N(C2CCCCC2)C(=O)N(C2CCCCC2)C1=O,87.6,90.8,67.3,31.1*,95.1
CC(=O)OC1N=C(c2ccc(Cl)cc2)c2cc(Br)ccc2NC1=O (stereo not given),64.1,59.1,99.5,71.7,97.5
FC(F)(F)c1ccc2c(c1)nnn2C1CCN(Cc2nnnn2Cc2ccccc2)CC1,54.7,42.2,70.4,nt,92.8
C[C@H]1CCCC(=O)CCC/C=C/c2cc(O)cc(O)c2C(=O)O1,65.0,66.3,51.9,35.7*,105.6
COc1ccc(Cn2c(N)c(C(=O)NCc3ccco3)c3nc4ccccc4nc32)cc1,51.6,29.4,69.5,38.4*,77.4
CCc1nc2ccccc2c(=O)n1-c1ccc2ccccc2c1,86.6,94.6,80.7,30.8*,91.0
O=c1c2ccccc2nc(N2CCCC2)n1-c1ccc(Cl)cc1,80.1,84.1,110.0,99.3,92.8
CCOc1cccc(OCC)c2c(C)[n+](CC3CCCO3)c(C)c1-2 (stereo not given),95.8,108.0,94.6,32.1*,103.5
Cc1oc(C(=O)Nc2ccc(O)cc2)cc1COc1ccccc1,90.8,93.5,62.5,29.4*,103.7
O=c1[nH]c(=O)n(C2CCCCCC2)c(O)c1C=NC1CCN(Cc2ccccc2)CC1,92.5,73.3,103.2,35.1*,94.9
CN(C)P(=O)(C(Cl)=C(N1CCCCC1)N1CCCCC1)N(C)C,58.4,64.7,99.9,44.6,97.5
CCCCc1ccc2[nH]cc(CCN)c2c1,17.6,3.9,84.5,14.3*,83.5
Cc1ccc(NC(=O)CN2C(=O)CN=C(c3ccccc3)c3cc(Cl)ccc32)cc1,43.7,47.5,84.5,24.6*,84.9
CCCOC(=O)c1c(N)n(Cc2cccs2)c2nc3ccccc3nc12,75.4,83.0,74.5,41.5,96.4
Cc1cccn2c(=O)c3cc(C(=O)N4CCC5(CC4)OCCO5)n(C)c3nc12,13.8,13.4,55.9,19.6*,57.2
Cc1cccn2c(=O)c3c(nc12)N1CCC(Cc2ccccc2)CC1C1(C3)C(=O)N(C)C(=O)N(C)C1=O (stereo not given),68.4,70.4,74.0,28.8*,102.6
SMILES,bCat KO growth,HCT116 PTEN-null,HUVEC prolif 384,H69AR inhibit,Fibroblast inh
O=[N+]([O-])c1ccc(N2CCNCC2)cc1Sc1ccccn1,101.6,102.7,nt,nt,nt
CCCCCCCSc1cc(OC)c(CCNC)cc1OC,1.5*,1.6*,nt,nt,nt
CN1CCC(O)(c2ccccc2)C(C(=O)c2ccccc2)C1 (stereo not given),5.3*,22.9,90.5,82.5,85.1
O=C1NC(=O)C2(Cc3c(nc4ccccn4c3=O)N3CCCCCC32)C(=O)N1Cc1ccccc1 (stereo not given),75.6,64.8,74.5,45.3,90.8
CCCCCn1c(N)c(C(=O)NCc2cccs2)c2nc3ccccc3nc21,27.4,19.7,81.6,31.8*,85.6
Cc1nc2cc(C(=O)N3CCC4(CC3)OCCO4)ccc2n1-c1cccc(F)c1,97.8,94.8,100.1,88.3,98.8
O=c1c2ccccc2nc(-c2ccoc2)n1-c1ccccc1Cl,36.2,33.9,86.3,34.1*,97.7
Cc1[nH]c2c(Cl)cccc2c1CCN,nt,nt,93.2,21.7*,96.3
O=c1c2ccccc2nc(CSc2ncnc3nc[nH]c23)n1-c1ccc(Cl)c(Cl)c1,69.6,78.4,nt,nt,nt
Nc1c(C(=O)NCCCc2ccccc2)c2nc3ccccc3nc2n1Cc1cccs1,2.9*,1.9*,52.9,61.3,87.5
Clc1ccc(C(c2ccccc2)c2ncc[nH]2)cc1 (stereo not given),83.7,83.7,nt,nt,nt
CCCCn1c(N)c(C(=O)NCc2cccs2)c2nc3ccccc3nc21,17.8,15.8,70.8,35.1*,70.9
CCOC(=O)C1=C(N)OC2=C(C(=O)CC(C)(C)C2)C12C(=O)Nc1ccccc12 (stereo not given),95.0,95.9,nt,nt,nt
Cc1ccc(Cn2nnnc2CN2CCC(n3nnc4cc(C(F)(F)F)ccc43)CC2)cc1,47.0,43.2,53.9,2.0*,75.5
CN1CCC(N(C)c2nc(-c3ccccc3)nc3ccccc23)CC1,24.4,24.3,66.3,26.7*,89.8
O=P(OCC(F)(F)C(F)F)(N1CCOCC1)N1CCOCC1,29.0,34.3,93.1,96.0,104.4
Fc1ccc2c(c1)nnn2C1CCN(Cc2c(Cl)cccc2Cl)CC1,83.2,72.1,88.8,87.5,96.1
O=c1c2ccccc2nc(-c2ccc(-c3ccccc3)cc2)n1-c1ccncc1,57.6,58.9,nt,nt,nt
CCOC(=O)c1c(C)n(Cc2ccccc2)c2ccc(OCC(O)Cn3nc(C)cc3C)cc12 (stereo not given),73.5,65.7,61.3,12.2*,99.8
COc1cc(/C=C(/C)[N+](=O)[O-])ccc1OCc1ccccc1Cl,1.6*,1.2*,nt,nt,nt
Cc1nn(C2CCOC(C)(C)C2)c2c1C(c1ccc(OC(C)C)cc1)SCC(=O)N2 (stereo not given),68.2,65.8,99.5,87.2,103.3
CN1C(=O)C(=Cc2ccccc2OCc2ccccc2Cl)C(=O)N(C)C1=O,42.7,47.9,nt,nt,nt
CC(C)Cn1cc(C(=O)N2CCC3(CC2)OCCO3)c2c3ccccc3n(C)c2c1=O,79.5,71.2,90.3,64.6,120.4
CC(C)COP(=O)(OCC(C)C)C(O)c1cccnc1 (stereo not given),96.7,98.4,nt,nt,nt
CN(CC(=O)Nc1ccccc1-c1ccccc1)C1CCCCC1,72.3,75.5,97.4,69.2,87.0
CCOCCCNC(=O)CN1C2CCC1CC(O)(c1ccc(OC)cc1)C2 (stereo not given),100.2,106.9,107.6,93.8,109.7
COc1cccc(OC)c1C1=NCC(=O)Nc2c1oc1ccc(Br)cc21,14.9,16.4,46.0,34.3*,59.8
Clc1cccc(Cl)c1C1N2CCCN12 (stereo not given),101.5,107.3,108.9,94.3,99.4
Cc1ccc(Cn2nnnc2CN2CCC(n3nnc4cc(C)ccc43)CC2)cc1,47.3,43.0,65.3,26.8*,89.6
